Assay results taken from ChEMBL document CHEMBL1148007, “Synthesis of new S-derivatives of clubbed triazolyl thiazole as anti-Mycobacterium tuberculosis agents” (Bioorg Med Chem, 2007).

What was measured:
Escherichia coli = experiment: Antibacterial activity against Escherichia coli at 50 to 100 uM after 24 hrs by well diffusion method; format: functional
Procedure, shortened: (§1)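 Nutrient agar plates with 10 mm wells cut by cork borer; 24-h subcultured bacteria swabbed on. Compounds dissolved in chloroform, 50 to 100 μM added to wells, gentamycin as standard. Incubated 24 h at 24–28 °C; inhibition zone diameter measured and converted to percent inhibition.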

[1] = Cytotoxicity against Vero-C1008 cells at 6.25 to 50 ug/mL by neutral red uptake assay; format: cell-based; details: chlorocebus sabaeus
Procedure, shortened: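 Vero-C-1008 cells exposed to 6.25 to 50 μg/mL compound; viability read by neutral red uptake.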

Salmonella typhi = experiment: Antibacterial activity against Salmonella typhi at 50 to 100 uM after 24 hrs by well diffusion method; format: functional, Salmonella enterica subsp. enterica serovar Typhi; set-up: unit not given here; procedure, shortened: as §1
[2] = system: Mycobacterium tuberculosis; experiment: Antitubercular activity against Mycobacterium tuberculosis H37Rv by MABA assay; format: functional
Procedure, shortened: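 Actives re-tested at lower concentrations against H37Rv (ATCC 27294) in BACTEC 12B medium by Microplate Alamar Blue Assay. MIC taken as lowest concentration giving […] fluorescence reduction versus controls; rifampin reference.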

Staphylococcus aureus = experiment: Antibacterial activity against Staphylococcus aureus at 50 to 100 uM after 24 hrs by well diffusion method; format: functional; procedure, shortened: as §1
Pseudomonas aeruginosa = experiment: Antibacterial activity against Pseudomonas aeruginosa at 50 to 100 uM after 24 hrs by well diffusion method; format: functional; procedure, shortened: as §1
[3] = system: Mycobacterium tuberculosis; experiment: Antitubercular activity against Mycobacterium tuberculosis H37Rv at 6.25 ug/mL by MABA assay; format: functional; details: read-out: GI
Procedure, shortened: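 Primary screen against M. tuberculosis H37Rv (ATCC 27294) in BACTEC 12B medium by broth microdilution Microplate Alamar Blue Assay; fluorescent compounds run instead in BACTEC 460 radiometric system. Compounds above 95% inhibition counted active.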

Row | SMILES | inhibition zone (Escherichia coli) [mm] | Activity [1] | Inhibition (Salmonella typhi) | MIC [2] | inhibition zone (Staphylococcus aureus) [mm] | inhibition zone (Pseudomonas aeruginosa) [mm] | inhibition of growth at 6.25 µg/mL [3] [%]
1 | NNC(=O)CSc1nnc(Cc2csc(NC(=O)c3ccccc3)n2)n1NC(=O)c1cccc([N+](=O)[O-])c1 | 17 | Non-toxic | 20 | 6.25 µM | 28 | 24 | 100
2 | N#CCSc1nnc(Cc2csc(NC(=O)CCl)n2)n1NC(=O)c1cccc([N+](=O)[O-])c1 | 19 | Non-toxic | 24 | < 6.25 µg/mL | 24 | 24 | 100
3 | O=C(CCl)Nc1nc(Cc2nnc(S)n2NC(=O)c2ccc(Cl)cc2)cs1 | 18 | Non-toxic | 14 | 6.25 µM | 20 | 20 | 96
4 | O=C(CCl)Nc1nc(Cc2nnc(S)n2NC(=O)c2cccc([N+](=O)[O-])c2)cs1 | 20 | Non-toxic | 16 | 6.25 µM | 22 | 22 | 96
5 | N#CCSc1nnc(Cc2csc(NC(=O)CCl)n2)n1NC(=O)c1ccc(Cl)cc1 | 26 | Non-toxic | 16 | 3.13 µM | 24 | 28 | 96
6 | CC(=O)Nc1nc(Cc2nnc(S)n2NC(=O)c2cccc([N+](=O)[O-])c2)cs1 | 12 | Non-toxic | 12 | 6.25 µM | 16 | 16 | 100
7 | O=C(CSc1nnc(Cc2csc(NC(=O)CCl)n2)n1NC(=O)c1cccc([N+](=O)[O-])c1)N/N=C/c1ccccc1 | 26 | Non-toxic | 25 | 1.56 µM | 31 | 30 | 100
8 | CC(=O)Nc1nc(Cc2nnc(SCC(=O)N/N=C/c3ccccc3)n2NC(=O)c2ccc(Cl)cc2)cs1 | 20 | Non-toxic | 20 | 3.13 µM | 25 | 20 | 96
9 | NNC(=O)CSc1nnc(Cc2csc(NC(=O)CCl)n2)n1NC(=O)c1ccc(Cl)cc1 | 12 | Non-toxic | 12 | 6.25 µM | 16 | 18 | 96
10 | O=C(O)CCNc1nc(Cc2nnc(SCC(=O)N/N=C/c3ccccc3)n2NC(=O)c2ccc(Cl)cc2)cs1 | 18 | Non-toxic | 22 | 3.13 µM | 22 | 27 | 96
11 | CC(=O)Nc1nc(Cc2nnc(SCC#N)n2NC(=O)c2ccc(Cl)cc2)cs1 | 23 | Non-toxic | 24 | 3.13 µM | 28 | 20 | 96
12 | O=C(CSc1nnc(Cc2csc(NC(=O)CCl)n2)n1NC(=O)c1ccc(Cl)cc1)N/N=C/c1ccccc1 | 19 | Non-toxic | 17 | 3.13 µM | 24 | 19 | 96
13 | N#CCSc1nnc(Cc2csc(NCCC(=O)O)n2)n1NC(=O)c1ccc(Cl)cc1 | 21 | Non-toxic | 25 | 3.13 µM | 30 | 29 | 100
14 | CC(=O)Nc1nc(Cc2nnc(S)n2N)cs1 | 22 | Non-toxic | 24 | < 6.25 µg/mL | 28 | 27 | 96
15 | O=C(Nc1nc(Cc2nnc(S)n2NC(=O)c2cccc([N+](=O)[O-])c2)cs1)c1ccccc1 | 16 | Non-toxic | 12 | 6.25 µM | 11 | 24 | 96
16 | Nn1c(S)nnc1Cc1csc(NC(=O)c2ccccc2)n1 | 18 | Non-toxic | 14 | 6.25 µM | 22 | 20 | 96
17 | CC(=O)Nc1nc(Cc2nnc(SCC(=O)N/N=C/c3ccccc3)n2NC(=O)c2cccc([N+](=O)[O-])c2)cs1 | 24 | Non-toxic | 26 | 0.78 µM | 30 | 31 | 100
18 | O=C(CSc1nnc(Cc2csc(NC(=O)c3ccccc3)n2)n1NC(=O)c1ccc(Cl)cc1)N/N=C/c1ccccc1 | 23 | Non-toxic | 21 | 3.13 µM | 21 | 24 | 96
19 | CC(=O)Nc1nc(Cc2nnc(SCC(=O)NN)n2NC(=O)c2cccc([N+](=O)[O-])c2)cs1 | 22 | Non-toxic | 17 | 6.25 µM | 19 | 23 | 100
20 | O=C(O)CCNc1nc(Cc2nnc(S)n2NC(=O)c2cccc([N+](=O)[O-])c2)cs1 | 18 | Non-toxic | 19 | 6.25 µM | 28 | 25 | 96
21 | NNC(=O)CSc1nnc(Cc2csc(NC(=O)c3ccccc3)n2)n1NC(=O)c1ccc(Cl)cc1 | 26 | Non-toxic | 24 | 6.25 µM | 32 | 32 | 96
22 | N#CCSc1nnc(Cc2csc(NC(=O)c3ccccc3)n2)n1NC(=O)c1ccc(Cl)cc1 | 27 | Non-toxic | 19 | 3.13 µM | 31 | 27 | 96
23 | CC(=O)Nc1nc(Cc2nnc(S)n2NC(=O)c2ccc(Cl)cc2)cs1 | 20 | Non-toxic | 16 | 6.25 µM | 16 | 16 | 96
24 | N#CCSc1nnc(Cc2csc(NCCC(=O)O)n2)n1NC(=O)c1cccc([N+](=O)[O-])c1 | 24 | Non-toxic | 24 | < 6.25 µg/mL | 25 | 23 | 96
25 | O=C(CSc1nnc(Cc2csc(NC(=O)c3ccccc3)n2)n1NC(=O)c1cccc([N+](=O)[O-])c1)N/N=C/c1ccccc1 | 25 | Non-toxic | 24 | 0.39 µM | 32 | 30 | 96
